Measured values pooled from the literature.
Compare with care: the assays were run in different laboratories.
Target: High affinity nerve growth factor receptor (NTRK1, Homo sapiens, UniProt P04629)

SMILES | test | conditions | quantity | result
O=C1Nc2ccc(Cl)cc2C1=Cc1cc(Cl)c(O)c(Cl)c1 | cell-free assay | 0.5 µM | remaining signal | 87.4%
CNC(=O)c1ccc(Nc2ncc(C(F)(F)F)c(NCc3nccnc3N(C)S(C)(=O)=O)n2)cc1 | binding, competition with immobilised ligand | 1 µM | remaining binding | 13%
CC(C)(O)[C@H]1CC[C@H](Nc2ccc3ncc(-c4cccc(C(F)(F)F)c4)n3n2)CC1 | enzyme activity, inhibitor | 1 µM | remaining activity | 21.9%
CCN(CC)c1ccc(C2=NNC(=O)CC2C)cc1[N+](=O)[O-] (stereo not drawn) | enzyme activity, inhibitor | 10 µM | remaining activity | 118%
O=C(Nc1ccc2[nH]ncc2c1)c1cccc(NC(=S)Nc2ccc(F)cc2F)c1 | enzyme activity, inhibitor, FRET | 1 µM | inhibition | 67.3%
CN(c1nccc(-c2cnn3ncccc23)n1)C1CC1 | cell-free assay | 1 µM | remaining signal | 100%
Cc1[nH]c(/C=C2\C(=O)Nc3ccc(F)cc32)c(C)c1C(=O)N[C@H]1CCN(C(=O)N(C)C)C1 | enzyme activity, inhibitor | 0.1 µM | remaining activity | 34%
FC(F)(F)Oc1cccc(-c2cnc3ccc(-c4ccncc4)nn23)c1 | enzyme activity, inhibitor, radiometric | 1 µM | activity vs control | 16%
O=C(Nc1cccc(C(=O)Nc2ccc3[nH]ncc3c2)c1)Nc1ccccc1Cl | enzyme activity, inhibitor, FRET | 1 µM | inhibition | 37.7%
CN(C)C(=O)Cn1cc(-c2nc(C3(c4ccc(-c5cnc(N)nc5)cc4)CC3)no2)cn1 | cell-free assay, competition with immobilised ligand | 1 µM | remaining binding | 100%
N#CCCc1ccc2c(c1)-c1[nH]c3ccc([N+](=O)[O-])cc3c1CC(=O)N2 | cell-free assay | 0.5 µM | remaining signal | 115%
O=C(Nc1ccc(I)cc1)Nc1cccc(C(=O)Nc2ccc3[nH]ncc3c2)c1 | enzyme activity, inhibitor, FRET | 1 µM | inhibition | 47.4%
C[C@@H]1CN(c2cc(-c3n[nH]c4ccc(OC5(C)CC5)cc34)ncn2)C[C@H](C)O1 | cell-free assay, competition with immobilised ligand | 0.1 µM | remaining binding | 73%
O=C(Nc1cnn(-c2csc(C(=O)NC3COC3)c2)c1)Nc1c(F)cccc1Cl | enzyme activity, inhibitor | 5 µM | remaining activity | 87.8%
CCN(CC)CCNC(=O)c1c(C)[nH]c(/C=C2\C(=O)Nc3ccc(F)cc32)c1C | enzyme activity, inhibitor | 0.1 µM | remaining activity | 19%
COc1cc(Nc2cnc(C#N)c(O[C@H](C)CN(C)C)n2)ncc1-c1cnn(C)c1 | enzyme activity, inhibitor, radiometric | 10 µM | remaining activity | 28%
O=C(Nc1cccc(Cl)c1)Nc1cccc(C(=O)Nc2ccc3[nH]ncc3c2)c1 | enzyme activity, inhibitor, FRET | 1 µM | inhibition | 47.4%
CC(=O)N1CCC(c2ccc(C(=O)NC(=N)N)cc2C(F)(F)F)CC1 | cell-free assay, competition with immobilised ligand | 1 µM | remaining binding | 100%
O=C(Nc1cccc(C(=O)Nc2ccc3[nH]ncc3c2)c1)Nc1ccccc1F | enzyme activity, inhibitor, FRET | 1 µM | inhibition | 42.7%
CC(C)(C)c1nc(-c2cccc(NS(=O)(=O)c3c(F)cccc3F)c2F)c(-c2ccnc(N)n2)s1 | enzyme activity, inhibitor, radiometric | 1 µM | remaining activity | 78%
O=C(Nc1cnn(-c2csc(C(=O)NC3COC3)c2)c1)Nc1ccccc1Cl | enzyme activity, inhibitor | 5 µM | remaining activity | 100%
C[C@@H]1CCN(C(=O)CC#N)C[C@@H]1N(C)c1ncnc2[nH]ccc12 | cell-free assay | 0.5 µM | remaining signal | 94.1%
CCS(=O)(=O)c1cc2cc(C[C@](O)(CC(C)(C)c3ccc(F)cc3C(N)=O)C(F)(F)F)[nH]c2cn1 | cell-free assay, competition with immobilised ligand | 1 µM | remaining binding | 82%
CCCOc1ccc(OC)c(F)c1C(=O)c1ccc(C(=O)N[C@@H]2CNC[C@H]2NC(=O)c2ccc3[nH]ncc3c2)cc1 | enzyme activity, inhibitor | 10 µM | remaining activity | 46%
O=C(NCc1ncc(C(F)(F)F)cc1Cl)c1ccc2c(c1)C1(CCS(=O)(=O)CC1)[C@@H](C1CC1)N2S(=O)(=O)c1ccc(F)cc1 | cell-free assay, competition with immobilised ligand | 1 µM | remaining binding | 75%
CN(C)C1CCN(CC#Cc2nn(C3CCCC3)c3nc(NCc4ccccc4)ncc23)C1 (stereo not drawn) | enzyme activity, inhibitor, FRET | 1 µM | inhibition | 17%
CCCOc1ccc([C@H]2[C@H](C(=O)O)[C@@H](c3ccc4c(c3)OCO4)CN2CC(=O)Nc2c(CC)cccc2CC)cc1 | cell-free assay, competition with immobilised ligand | 1 µM | remaining binding | 84%
O=C(Nc1ccc2[nH]ncc2c1)c1cccc(NC(=O)c2cc(C(F)(F)F)ccc2F)c1 | enzyme activity, inhibitor, FRET | 1 µM | inhibition | 34%
COc1ccc2c(c1)O[C@H](c1ccc(OC)c(OC)c1)C[C@@H]2NC(=O)C1(c2ccc3c(c2)OC(F)(F)O3)CC1 | cell-free assay, competition with immobilised ligand | 1 µM | remaining binding | 100%
Oc1cccc(-c2nc(N3CCOCC3)c3oc4ncccc4c3n2)c1 | enzyme activity, inhibitor | 10 µM | remaining activity | 93%
